Measured values from different studies.
Compare with care: the assays were run in different laboratories.
SLC6A4: Sodium-dependent serotonin transporter (SLC6A4, Homo sapiens, UniProt P31645)
rep papain-like protease: Replicase polyprotein 1ab, papain-like protease (rep, Porcine epidemic diarrhea virus, UniProt P0C6Y4)

CC(C)C[C@H](NC(=O)[C@@H](N)[C@@H](C)O)C(=O)N[C@@H](CCC(N)=O)C(=O)N1CCC[C@H]1C(=O)N1CCC[C@H]1C(=O)N[C@@H](C)C(=O)N[C@@H](CO)C(=O)N[C@@H](CO)C(=O)N[C@@H](CCCNC(=N)N)C(=O)N[C@@H](CCCNC(=N)N)C(=O)N[C@@H](CCCNC(=N)N)C(=O)N[C@@H](Cc1c[nH]cn1)C(=O)N[C@@H](Cc1ccccc1)C(=O)N[C@@H](Cc1c[nH]cn1)C(=O)N[C@@H](Cc1c[nH]cn1)C(=O)N[C@@H](C)C(=O)N[C@@H](CC(C)C)C(=O)N1CCC[C@H]1C(=O)N1CCC[C@H]1C(=O)N[C@@H](C)C(=O)N[C@@H](CCCNC(=N)N)C(=O)O  EC50 (C3a anaphylatoxin chemotactic receptor (C3AR1, Homo sapiens, UniProt Q16581); β-arrestin recruitment; agonist): 0.653 µM
O=C1CCC(N2Cc3cc(-c4cc5ccccc5cn4)ccc3C2=O)C(=O)N1 (stereo not drawn)  DC50 (WEE1/CRBN (Homo sapiens, UniProt P30291+Q96SW2); protein level; degrader): 0.043 µM
Cc1cc2[nH]cc(C(=O)O)c(=O)n2n1  Kd (Peptidyl-prolyl cis-trans isomerase F, mitochondrial (PPIF, Homo sapiens, UniProt P30405); binding; SPR): > 20000 µM
CCOC(=O)[C@@]12C[C@@H]1[C@@H](n1cnc3c(NCCCCCCc4ccccc4)nc(I)nc31)[C@H](O)[C@@H]2O  Ki (SLC6A4; ligand displacement; radioligand): 4.6 µM
OC[C@@H]1O[C@@H](OC[C@H]2O[C@@H](OC/C=C/c3ccccc3)[C@H](O)[C@@H](O)[C@@H]2O)[C@H](O)[C@H]1O  Kd (POU domain, class 3, transcription factor 3 (Homo sapiens, UniProt P20264); binding; SPR): 7.57 µM
O=C(NCc1cc(O)c(O)c(Br)c1)c1ccc(Cl)s1  IC50 (rep papain-like protease; enzyme activity; inhibitor; FRET): 2.73 µM
O=C(NCc1ccc(Br)cc1)c1c[nH]c(-c2n[nH]c3ncccc23)c1  Kd (E3 ubiquitin-protein ligase NEDD4 (Homo sapiens, UniProt P46934); binding; MST): 0.0439 µM
O=C(NCc1cc(O)c(O)c(Br)c1)c1ccc(OC(F)(F)F)cc1  IC50 (rep papain-like protease; enzyme activity; inhibitor; FRET): 9.96 µM
N#CC[C@@]12C[C@@H]1[C@@H](n1cnc3c(NCCCCCCc4ccccc4)nc(I)nc31)[C@H](O)[C@@H]2O  Ki (SLC6A4; ligand displacement; radioligand): 4.4 µM
